Experimental data: ChEMBL document CHEMBL1132699, “Synthesis and biological evaluation of 2',3'-didehydro-2',3'- dideoxy-5-fluorocytidine (D4FC) analogues: discovery of carbocyclic nucleoside triphosphates with potent inhibitory activity against HIV-1 reverse transcriptase” (J Med Chem, 1999)

What was measured:
[1] = target: Human immunodeficiency virus type 1 reverse transcriptase (Human immunodeficiency virus 1, UniProt Q72547); assay: (§1) The compound was tested for inhibitory activity against Recombinant HIV-1 reverse transcriptase
Outline: (§2)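 Extension assay with HIV-1 p66/51 heterodimer RT (1 unit) and r(I)n·(dC)12-18 template-primer (0.05 units/mL). Buffer: Tris-HCl pH 8.0, KCl, MgCl2, DTT, 100 μg/mL BSA, 1 μM [3H]dCTP. Incubated 1 h at 37 °C, stopped with cold 10% TCA/0.05% sodium pyrophosphate for 30 min at 4 °C. Precipitate filter-harvested and counted by beta counting. 3TC-TP served as positive control.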

SK-MEL-28 [2] = assay: Tested in vitro for anticancer activity against SK-MEL-28 cells; type: functional, cell-based; settings: Homo sapiens
Vero = assay: Tested in vitro for cytotoxicity against Vero cells; type: functional, cell-based; settings: Chlorocebus sabaeus
PC-3 = assay: Tested in vitro for anticancer activity against PC-3 cells; type: functional, cell-based; settings: Homo sapiens
LNCaP = assay: Tested in vitro for anticancer activity against LNCaP cells; type: functional, cell-based; settings: Homo sapiens
[3] = system: Human immunodeficiency virus 1; assay: (§3) Tested in vitro for anti HIV-1 activity against PBM cells; type: functional; settings: Human immunodeficiency virus 1, PBMC
[4] = Tested in vitro for cytotoxicity against PBM cells; type: functional, cell-based; settings: Homo sapiens, PBMC
[5] = system: Human immunodeficiency virus 1; assay: as §3; type: functional, organism-based; settings: Human immunodeficiency virus 1, PBMC
CCRF-CEM = assay: Tested in vitro for anticancer activity against CEM cells; type: functional, cell-based; settings: Homo sapiens
MCF7 = assay: Tested in vitro for anticancer activity against MCF-7 cells; type: functional, cell-based; settings: Homo sapiens
SK-MES-1 = assay: Tested in vitro for anticancer activity against SK-MES-1 cells; type: functional, cell-based; settings: Homo sapiens
HepG2 = assay: Tested in vitro for anticancer activity against HepG2 cells; type: functional, cell-based; settings: Homo sapiens
9L [6] = assay: Tested in vitro for anticancer activity against 9L cells; type: functional, cell-based; settings: Rattus norvegicus
Outline: (§4)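 Growth inhibition in human or rat tumour cell lines. Cells cultured with drug in 96-well plates for 5 days (LNCaP, SK-MES-1), 4 days (CEM, MCF-7, SK-MEL-28, HepG2, 9L) or 3 days (PC-3). Solvent-exposed untreated cells served as negative control. Viable, actively metabolizing cells were read by MTT assay. DMSO stocks (40 mM) were diluted in growth medium. IC50 in μM.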

SK-MEL-28 [7] = assay: The compound was tested in vitro for anticancer activity against SK-MEL-28 cells; type: functional, cell-based; settings: Homo sapiens; outline: as §4
[8] = target: Human immunodeficiency virus type 1 reverse transcriptase (Human immunodeficiency virus 1) (UniProt Q72547); assay: as §1; outline: as §2
9L [9] = assay: The compound was tested in vitro for anticancer activity against 9L cells; type: functional, cell-based; settings: Rattus norvegicus; outline: as §4

Row | SMILES | IC50 [1] [nM] | IC50 (SK-MEL-28 [2]) [µM] | IC50 (Vero) [µM] | IC50 (PC-3) [µM] | IC50 (LNCaP) [µM] | EC90 [3] [µM] | IC50 [4] [µM] | EC50 [5] [nM] | IC50 (CCRF-CEM) [µM] | IC50 (MCF7) [µM] | IC50 (SK-MES-1) [µM] | IC50 (HepG2) [µM] | IC50 (9L [6]) [nM] | IC50 (SK-MEL-28 [7]) [µM] | IC90 [8] [µM] | IC50 (9L [9]) [nM]
1 | Nc1ccc([C@@H]2CS[C@H](OP(=O)(O)OP(=O)(O)OP(=O)(O)O)O2)c(=O)[nH]1 | 3600 |  |  |  |  |  |  |  |  |  |  |  |  |  |  | 
2 | Nc1nc(=O)n([C@H]2C=C[C@@H](CO)O2)cc1Br |  | > 100 | > 100 | > 100 | > 100 | > 10 | 91.6 | > 10000 | 42.5 | > 100 | > 100 | > 100 |  |  |  | 
3 | CC(=O)Nc1nc(=O)n([C@H]2C=C[C@@H](CO)O2)cc1F |  | 108 | 103 | > 100 | > 100 | 6 | > 100 | 1000 | 14.7 | 62.9 | 84.6 | > 100 |  |  |  | 
4 | Nc1nc(=O)n(C2C=CC(CO)C2)cc1F (stereo not given) |  |  | > 100 |  |  | 71 | > 100 | 8200 | > 100 |  |  |  |  |  |  | 
5 | Nc1nc(=O)n([C@H]2C=C[C@@H](CO)O2)cc1I |  | > 100 | > 100 | > 100 | > 100 | > 10 | 98.3 | > 10000 | 107 | > 100 | > 100 | > 100 |  |  |  | 
6 | O=c1[nH]c(=O)n([C@@H]2C=C[C@H](CO)O2)cc1F |  | 7.45 | 32 | 83.4 | 57.2 | 3 | 2.3 | 260 | 12.9 | 15.8 | 4.6 | 35.4 | 1900 |  |  | 
7 | Nc1nc(=O)n([C@@H]2C=C[C@H](CO)O2)cc1F [ELVUCITABINE] |  | > 100 | 9.4 | > 100 | 55.2 | 0.16 | 12.9 | 34 | 0.46 | 82.8 | 99.1 | 118 |  |  |  | 
8 | CCCCC(=O)OC[C@@H]1C=C[C@H](n2cc(F)c(N)nc2=O)O1 |  | > 100 | > 100 | > 100 | > 100 | 0.34 | > 100 | 56 | 124 | > 100 | > 100 | > 100 |  |  |  | 
9 | Cc1cn([C@H]2C[C@H](N=[N+]=[N-])[C@@H](CO)O2)c(=O)[nH]c1=O [ZIDOVUDINE] |  |  |  |  |  | 0.02 | > 100 | 2 |  | > 10 | > 100 |  |  | > 10 |  | 
10 | Nc1ccn(C2C=CC(COP(=O)(O)OP(=O)(O)OP(=O)(O)O)C2)c(=O)n1 (racemic) | 380 |  |  |  |  |  |  |  |  |  |  |  |  |  | 3.4 | 
11 | Nc1nc(=O)n(C2C=CC(COP(=O)(O)OP(=O)(O)OP(=O)(O)O)C2)cc1F (racemic) | 400 |  |  |  |  |  |  |  |  |  |  |  |  |  | 4 | 
12 | O=C1NC(O)C(F)=CN1[C@H]1C=C[C@@H](CO)O1 (stereo not given in full) |  | 21.7 | 7.9 | 63 | 67.8 | 23 | 32.2 | 7900 | 9.1 | 54.1 | 4.2 | 59.3 | 1200 |  |  | 
13 | CCCC(=O)OC[C@@H]1C=C[C@H](n2cc(F)c(N)nc2=O)O1 |  | > 100 | > 100 | > 100 | > 100 | 0.61 | > 100 | 150 | > 100 | > 100 | > 100 | > 100 | > 100000 |  |  | 
14 | Nc1nc(=O)n([C@H]2C=C[C@@H](COP(=O)(O)OP(=O)(O)OP(=O)(O)O)C2)cc1F (racemic) | 270 |  |  |  |  |  |  |  |  |  |  |  |  |  | 2.2 | 
15 | Nc1nc(=O)n([C@H]2C=C[C@@H](CO)O2)cc1F [DEXELVUCITABINE] |  | > 100 | > 100 | > 10 | > 100 | 0.77 | > 100 | 46 | > 100 | > 100 | > 100 | > 100 |  |  |  | 
16 | C[C@@H]1C[C@@H]([C@H](O)CC2CC(=O)NC(=O)C2)C(=O)[C@@H](C)C1 [CYCLOHEXIMIDE] |  | 1 | 1.2 | 3.5 | 1.2 |  | 2.1 |  | 0.12 | 1.5 | 2.7 | 2.5 | 200 |  |  | 
17 | CC(=O)OC[C@@H]1C=C[C@H](n2cc(F)c(N)nc2=O)O1 |  | > 100 | > 100 | > 100 |  | 0.4 | > 100 | 130 | > 100 |  | > 100 | > 100 |  |  |  | 
18 | O=c1[nH]cc(F)c(=O)[nH]1 [FLUOROURACIL] |  | 4.5 | 6.81 | > 100 | > 100 |  | 5 |  | 90.5 | 41 | 13.1 | 37.9 | 1000 |  |  | 
19 | Nc1ccc([C@@H]2CS[C@H](OP(=O)(O)OP(=O)(O)OP(=O)(O)O)O2)c(O)n1 |  |  |  |  |  |  |  |  |  |  |  |  |  |  | 29.8 | 
20 | Nc1ccn(C2C=CC(CO)C2)c(=O)n1 (stereo not given) |  |  | > 100 |  |  | 59.9 | > 100 | 9000 | > 100 |  |  |  |  |  |  | 
21 | O=c1[nH]c(=O)n([C@@H]2C=C[C@@H](CO)O2)cc1F |  | 9.8 | 3 | > 100 | 85.8 | 23 | 47.4 | 7500 | 11.4 | 67.3 | 10 | 37.1 |  |  |  | 2400
22 | Nc1nc(=O)n([C@@H]2C=C[C@@H](CO)O2)cc1F |  | > 100 | > 100 | > 100 | > 100 | 70 | > 100 | 20000 | > 100 | > 100 | > 100 | > 100 | > 100000 |  |  | 
23 | CCCNc1nc(=O)n([C@H]2C=C[C@@H](CO)O2)cc1F |  | > 100 | > 100 | > 100 | > 100 | > 100 | 34.7 | > 100000 | > 100 | > 100 | > 100 | > 100 |  |  |  | 
